Screens: PubChem BioAssay, Sanford-Burnham Center for Chemical Genomics
Compounds with a hit are over-represented: about 0.72% of the library has one in this group of screens.
bIAP act = bovine intestinal alkaline phosphatase activators, primary screen, biochemical, bovine IAP, CDP-star luminescence | purified bovine IAP, 30 min; active compounds read high; fold of DMSO-control signal, blank-subtracted | alkaline phosphatase, intestinal [Bos taurus] | activation factor at 20 µM | 200,000 tested, 0.17% active;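 active means activation factor of 2 or more at 20 µM, a signal rise over negative controls twice the positive control's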
bIAP inhibitor = bovine intestinal alkaline phosphatase inhibitors, primary screen, selectivity assay for TNAP inhibitor project, biochemical, bovine IAP, CDP-star luminescence; alkaline phosphatase, intestinal [Bos taurus]; AID 1019, 2008; 190,000 tested, under 10 active; purified bovine IAP, 30 min; inhibition, % at 20 µM;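 active means over 50% inhibition of intestinal alkaline phosphatase at 20 µM in the single-dose screen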
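Assay system – bovine IAP enzyme · Quantity – bovine IAP at 1/65,000,000 final dilution · Detection – CDP-star luminescence signal · Times – 30 min reaction at room temperature · Also added – CDP-star substrate at 30 µM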
hIAP activ = human IAP activators, primary screen, biochemical, luminescence, uHTS; Intestinal-type alkaline phosphatase (Homo sapiens), P09923; purified human IAP, CDP-Star luminescence, 30 min; active compounds read high; 1 = vehicle-only enzyme, 0 = enzyme-free background; activation factor at 10 µM; 330,000 tested, 0.16% active; AID 2524, 2010;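 active means activation factor of the enzyme at least 2-fold when tested at 20 µM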
Target sequence (P09923 whole entry, looked up): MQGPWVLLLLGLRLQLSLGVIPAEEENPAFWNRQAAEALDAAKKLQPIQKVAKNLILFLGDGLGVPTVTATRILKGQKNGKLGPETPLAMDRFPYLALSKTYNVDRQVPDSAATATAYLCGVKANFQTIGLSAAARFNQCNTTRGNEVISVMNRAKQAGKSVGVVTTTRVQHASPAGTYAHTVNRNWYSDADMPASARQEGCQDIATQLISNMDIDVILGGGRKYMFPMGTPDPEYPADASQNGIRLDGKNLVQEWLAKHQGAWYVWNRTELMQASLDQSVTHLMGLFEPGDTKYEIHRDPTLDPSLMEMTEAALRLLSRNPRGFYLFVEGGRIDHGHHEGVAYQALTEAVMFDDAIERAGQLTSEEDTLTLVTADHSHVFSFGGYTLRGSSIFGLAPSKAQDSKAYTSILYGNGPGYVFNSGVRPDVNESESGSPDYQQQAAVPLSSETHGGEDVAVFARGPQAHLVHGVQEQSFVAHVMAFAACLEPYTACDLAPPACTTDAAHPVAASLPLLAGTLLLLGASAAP
mIAP block = inhibitors of mouse IAP, primary screen, biochemical, luminescence, uHTS; 330,000 tested, 0.2% active; purified mouse IAP, CDP-Star luminescence, 30 min; intestinal alkaline phosphatase [Mus musculus]; inhibition, % at 10 µM;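 active means inhibition of at least 40% at 10 µM in the primary screen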
hIAP inh = human IAP inhibitors, primary screen, biochemical, luminescence, uHTS; Intestinal-type alkaline phosphatase (Homo sapiens), P09923; purified IAP, CDP-Star luminescence, 30 min; inhibition, % at 10 µM; 330,000 tested, 0.12% active; AID 2544, 2010;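 active means inhibition reaching a set limit with compound at 10 µM in the primary screen, cut at about 35% in these data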
mIAP act = activators of mouse IAP, primary screen, biochemical, luminescence, uHTS; intestinal alkaline phosphatase [Mus musculus]; muIAP, CDP-Star luminescence, 30 min; active compounds read high; 1 = vehicle-only enzyme signal, 0 = enzyme-free wells; activation factor at 10 µM; 330,000 tested, 0.24% active; AID 2805, 2010;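 active means activation factor of at least 2 at 20 µM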
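System: mouse IAP enzyme. Reagent: CDP-Star chemiluminescent phosphatase substrate. Benchmarks: DMSO wells, no-enzyme wells. Times: 30 min enzyme-substrate-compound incubation at room temperature. Detection: luminescence from enzymatic CDP-Star hydrolysis. Doses: test compounds delivered from DMSO solution.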
Of the large screens only hits and unclear results are named; the others gave an inactive call.

COc1ccc(N=Nc2ccc(O)c3ncccc23)cc1	none (no result: bIAP act, bIAP inhibitor)
CC(=O)CSc1nc2ccccc2s1	none
C[C@H](CO)N1C[C@H](C)[C@@H](CN(C)C(=O)Nc2ccccc2)Oc2ccc(NC(=O)NC3CCCCC3)cc2C1=O	mIAP act 2.1 (no result: bIAP act, bIAP inhibitor)
Cc1ccc(Cl)cc1NC(=S)NCCCSC1CCCCC1	mIAP act 3.1 (no result: bIAP inhibitor)
COc1cc2nc(SCC(=O)NCCc3ccccc3)n(Cc3ccco3)c(=O)c2cc1OC	bIAP act 2
Cc1cccc(NC(=S)NCCSc2ccc(Cl)cc2)c1	mIAP act 2.2
CC1CCCCC1NC(=S)Nc1cccc(S(=O)(=O)N(C)C)c1 (stereo unspecified)	mIAP act 2.9
CC(C)(C)OC(=O)N1CCN(C(=O)c2[nH]cnc2C(=O)N[C@@H](Cc2ccccc2)C(=O)OCc2ccccc2)CC1	none (no result: bIAP act, bIAP inhibitor)
O=C(Nc1ccccc1)Nc1nc(-c2ccc(F)c(F)c2)cs1	mIAP act 2.47 (no result: bIAP act, bIAP inhibitor)
C#CCOCCOCCOCCNc1nc(N2CCN(C(=O)CCCCCCCCCCNC(=O)[C@H](CCC(=O)O)n3cc(CCCCCN)nn3)CC2)nc(N2CCN(C(=O)CCCCCCCCCCNC(=O)[C@@H]([C@H](C)O)n3cc(C)nn3)CC2)n1	none (no result: bIAP act, bIAP inhibitor)
FC(F)(F)c1ccc(NC(=S)NC2CCCCC2)cc1	mIAP act 2.67
Cc1ccc(NC(=O)NCCCc2ccccc2)cc1	mIAP act 2.2
CC(C)N1CC(O)=C(c2nc3ccccc3[nH]2)C1=N	bIAP act 2.2
CC(C)(C)N(Cc1ccccc1)C(=O)COc1cccnc1[N+](=O)[O-]	none (no result: bIAP act, bIAP inhibitor)
CN(C)c1ccc(N=Nc2ccccc2C(=O)OCC(=O)NCC2CCCCC2)cc1	none
CC(=O)n1cc([C@H]2C=C(C(=O)N3CCN(Cc4ccc5c(c4)OCO5)CC3)O[C@@H](OCCCCO)C2)c2ccccc21	none
CC(=O)NNC(=S)NC(=O)C(c1ccccc1)c1ccccc1	bIAP act 2.7
COc1ccc(C)cc1NC(=O)C(=O)NNC(=O)COc1ccc(Cl)cc1	none
COc1ccc(Cl)cc1NC(=S)NCCSc1ccc(C)cc1	mIAP act 2.6
CCC(CC)N1CCN(CC2CC=CCC2)CC1 (stereo unspecified)	none
C[C@H](CO)N1C[C@H](C)[C@H](CN(C)Cc2ccccc2)Oc2ccc(NC(=O)Nc3ccc(F)cc3)cc2C1=O	mIAP act 2.2 (no result: bIAP act, bIAP inhibitor)
Cc1cc(C)nc(/N=C(\N)Nc2ccc(OCc3ccccc3)cc2)n1	bIAP act 6.2, hIAP activ 2.1
O=C(N/N=C/c1ccc(-c2ccccc2[N+](=O)[O-])o1)c1cncc(Br)c1	bIAP act 3.7
CC1CC(C)CN(S(=O)(=O)c2ccc(NC(=O)CN3C(=O)NC(C)(c4ccccc4)C3=O)cc2)C1 (stereo unspecified)	none (no result: bIAP act, bIAP inhibitor)
O=C(Nc1cccc(S(=O)(=O)N2CCOCC2)c1)c1c2c(nc3ccccc13)CCC2	none
O=C(CSc1nnc(CCc2nc3ccccc3[nH]2)n1-c1ccccc1)NCc1ccco1	bIAP act 2.5
O=C(NCCCc1ccccc1)Nc1cccc(Cl)c1	mIAP act 4.2
COc1ccc(/C(C)=N/Nc2ccc(C(=O)O)cc2)cc1OC	hIAP activ 2.1
C=CCn1c(=O)/c(=C/c2ccc(C)o2)s/c1=C(/C#N)C(=O)c1ccccc1	mIAP block 42
CCOc1ccccc1NC(=O)c1cccc(NC(=O)CC(c2ccccc2)c2ccccc2)c1	mIAP act 2
Cc1c(O)ccc(C(=O)CN2CCN(c3ccccc3)CC2)c1O	none (no result: bIAP act, bIAP inhibitor)
CC(C)CNC(=S)Nc1ccc(Oc2ccccc2)cc1	mIAP act 2.2
COc1cc(C2c3c(oc4ccc(Cl)cc4c3=O)C(=O)N2Cc2ccco2)cc(OC)c1OC (stereo unspecified)	bIAP act 2.6 (no result: hIAP activ, mIAP block, hIAP inh, mIAP act)
CCCn1c(C(O)c2ccc3c(c2)OCO3)nc2ccccc21 (stereo unspecified)	bIAP act 5.8
CCCCC(=O)NC(=S)NNC(=O)CCc1ccccc1	none (no result: bIAP act, bIAP inhibitor)
COC(=O)CCCN1C(=O)NC(c2ccc(-c3ccccc3)cc2)C(C(=O)OCc2ccccc2)=C1C (stereo unspecified)	none (no result: bIAP act, bIAP inhibitor, hIAP activ, hIAP inh)
C=CCNC(=S)NNC(=O)c1ccco1	none
COc1cc(CNCCN2CCOCC2)ccc1OCc1ccc(Cl)cc1Cl	none
C=CCn1c(=O)/c(=C\c2ccccn2)s/c1=C(/C#N)C(=O)NCC1CCCO1 (stereo unspecified)	none
CCOc1ccc(NC(=O)Nc2ccc3c(c2)N(C)C(=O)CS3)cc1	mIAP act 2.3
COc1cccc(OCCNC(=O)Nc2cc(F)c(F)cc2Cl)c1	mIAP act 2.3
O=C(NN1C(=O)/C(=C/c2cc([N+](=O)[O-])ccc2O)SC1=S)c1ccccc1O	mIAP block 51 (no result: bIAP act, bIAP inhibitor)
CCS(=O)(=O)N1CCC(C(=O)Nc2cccc(F)c2)CC1	none (no result: bIAP act, bIAP inhibitor)
CCc1cccc(CC)c1NC(=O)CSc1nnc(CCC(=O)O)c(=O)[nH]1	none
COc1ccc(C2CC(c3ccccc3Br)=NN2c2ccc(S(N)(=O)=O)cc2)cc1 (stereo unspecified)	none (no result: bIAP act, bIAP inhibitor, hIAP activ, hIAP inh)
C=CCN=C(NC#N)SCC(=O)NCc1ccccc1	bIAP act 2.2
CC(=O)c1ccc(OCCCC(=O)NCCc2ccccc2)cc1	none (no result: bIAP act, bIAP inhibitor)
COC(=O)N/N=C(C)\C=C\c1ccco1	bIAP act 6.4
COc1cccc(NC(=O)Cc2nnc(SCC(=O)NC3CCCC3)n2C)c1	none (no result: bIAP act, bIAP inhibitor)
CCc1ccc(NC(=S)NC2CC3CCC(C2)N3Cc2ccco2)cc1 (stereo unspecified)	none
O=C(NCCN1CCOCC1)N1CCOCC1	none
Cc1cccc(C2=NN(c3ccccc3)[C@H](CO)[C@H]2c2ccc(Cl)cc2)c1	mIAP act 2 (no result: bIAP act, bIAP inhibitor, hIAP activ, hIAP inh)
S=C(Nc1ccc(Oc2ccc(NC(=S)NC3CCCCC3)cc2)cc1)NC1CCCCC1	mIAP act 2.4
Cc1cccc(NC(=O)c2cn(-c3ccccc3)nc2-c2ccccc2)c1	mIAP act 2.6
COC(=O)c1ccccc1N1C(=O)C2C(C1=O)[C@H]1C=C[C@@H]2C1 (stereo partly specified)	mIAP block 50.3
O=C(NN=Cc1ccc(F)cc1)c1ccccc1NS(=O)(=O)c1cccs1	none (no result: bIAP act, bIAP inhibitor)
O=C(Nc1ccc2ccccc2c1)c1cn(-c2ccccc2)nc1-c1cccs1	mIAP act 2.14
CCCCC(c1nnnn1CCOC)N1CCN(Cc2ccccc2)CC1 (stereo unspecified)	none
